Experimental data taken from ChEMBL document CHEMBL1157509, “Alpha-glucosidase inhibitor from Kothala-himbutu (Salacia reticulata WIGHT)” (J Nat Prod, 2008).
The source made the active and inactive calls. The rule behind the calls is not given here.

What was measured:
[1] = biological target: T1, Sucrase-isomaltase, intestinal (Rattus norvegicus, UniProt P23739); assay: Inhibition of rat intestinal sucrase
Outline: (§1)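 Crude enzyme from rat intestinal acetone powder in 0.1 M K3PO4 buffer (5 mM EDTA, pH 7). Substrates: maltose 25 mM (maltase), sucrose 100 mM (sucrase), isomaltose 25 mM (isomaltase). Sample added in DMSO. Incubated 30 min, then stopped with 2 M Tris-HCl. Released glucose measured by glucose oxidase. IC50 read graphically from percent inhibition versus log concentration.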

[2] = biological target: T2, Pancreatic alpha-amylase (Sus scrofa) (UniProt P00690); assay: Inhibition of pig pancreas alpha amylase
T2 sequence (whole entry): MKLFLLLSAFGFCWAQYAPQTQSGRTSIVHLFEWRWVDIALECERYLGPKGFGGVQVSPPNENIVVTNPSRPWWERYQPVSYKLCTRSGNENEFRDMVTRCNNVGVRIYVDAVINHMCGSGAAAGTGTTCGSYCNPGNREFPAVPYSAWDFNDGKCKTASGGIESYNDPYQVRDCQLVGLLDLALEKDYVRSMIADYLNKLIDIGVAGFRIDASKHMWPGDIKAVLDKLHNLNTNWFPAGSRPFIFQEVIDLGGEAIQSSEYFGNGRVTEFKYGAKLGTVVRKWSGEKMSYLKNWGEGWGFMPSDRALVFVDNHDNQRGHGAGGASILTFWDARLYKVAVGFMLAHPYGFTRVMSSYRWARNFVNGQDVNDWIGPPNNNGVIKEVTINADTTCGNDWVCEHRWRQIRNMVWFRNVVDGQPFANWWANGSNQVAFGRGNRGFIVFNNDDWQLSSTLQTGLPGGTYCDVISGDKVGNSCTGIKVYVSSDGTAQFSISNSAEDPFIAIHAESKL

[3] = biological target: T1, Sucrase-isomaltase, intestinal; assay: Inhibition of rat intestinal isomaltase; outline: as §1

T1 sequence (P23739 1-1013 limits assumed): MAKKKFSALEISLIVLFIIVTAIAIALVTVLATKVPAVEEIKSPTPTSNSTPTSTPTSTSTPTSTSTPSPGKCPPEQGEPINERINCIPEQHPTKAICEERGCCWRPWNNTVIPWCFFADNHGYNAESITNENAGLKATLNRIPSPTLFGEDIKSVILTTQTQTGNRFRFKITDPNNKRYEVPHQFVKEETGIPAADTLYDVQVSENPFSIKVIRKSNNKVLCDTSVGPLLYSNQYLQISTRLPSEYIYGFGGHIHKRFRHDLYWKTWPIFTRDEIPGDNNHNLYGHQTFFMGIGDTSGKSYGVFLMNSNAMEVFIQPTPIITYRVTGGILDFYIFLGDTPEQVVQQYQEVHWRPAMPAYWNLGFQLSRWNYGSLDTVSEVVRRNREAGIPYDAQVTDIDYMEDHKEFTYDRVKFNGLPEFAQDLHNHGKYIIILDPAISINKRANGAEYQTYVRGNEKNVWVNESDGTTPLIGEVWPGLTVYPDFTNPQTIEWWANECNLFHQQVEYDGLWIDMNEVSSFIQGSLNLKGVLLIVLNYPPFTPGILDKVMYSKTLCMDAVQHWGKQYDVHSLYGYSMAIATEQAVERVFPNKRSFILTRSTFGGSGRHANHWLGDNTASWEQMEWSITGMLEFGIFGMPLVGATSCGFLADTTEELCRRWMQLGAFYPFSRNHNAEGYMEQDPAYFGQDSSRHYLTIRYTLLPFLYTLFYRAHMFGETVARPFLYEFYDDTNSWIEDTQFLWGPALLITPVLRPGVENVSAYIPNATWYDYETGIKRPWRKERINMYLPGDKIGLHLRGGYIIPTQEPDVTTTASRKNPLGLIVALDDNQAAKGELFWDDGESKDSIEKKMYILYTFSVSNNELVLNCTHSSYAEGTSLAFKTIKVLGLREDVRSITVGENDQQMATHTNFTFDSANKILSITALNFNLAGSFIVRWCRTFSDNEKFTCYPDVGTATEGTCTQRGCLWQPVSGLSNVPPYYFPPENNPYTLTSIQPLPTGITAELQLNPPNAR
T1 sequence (P23739 1014-1841 limits assumed): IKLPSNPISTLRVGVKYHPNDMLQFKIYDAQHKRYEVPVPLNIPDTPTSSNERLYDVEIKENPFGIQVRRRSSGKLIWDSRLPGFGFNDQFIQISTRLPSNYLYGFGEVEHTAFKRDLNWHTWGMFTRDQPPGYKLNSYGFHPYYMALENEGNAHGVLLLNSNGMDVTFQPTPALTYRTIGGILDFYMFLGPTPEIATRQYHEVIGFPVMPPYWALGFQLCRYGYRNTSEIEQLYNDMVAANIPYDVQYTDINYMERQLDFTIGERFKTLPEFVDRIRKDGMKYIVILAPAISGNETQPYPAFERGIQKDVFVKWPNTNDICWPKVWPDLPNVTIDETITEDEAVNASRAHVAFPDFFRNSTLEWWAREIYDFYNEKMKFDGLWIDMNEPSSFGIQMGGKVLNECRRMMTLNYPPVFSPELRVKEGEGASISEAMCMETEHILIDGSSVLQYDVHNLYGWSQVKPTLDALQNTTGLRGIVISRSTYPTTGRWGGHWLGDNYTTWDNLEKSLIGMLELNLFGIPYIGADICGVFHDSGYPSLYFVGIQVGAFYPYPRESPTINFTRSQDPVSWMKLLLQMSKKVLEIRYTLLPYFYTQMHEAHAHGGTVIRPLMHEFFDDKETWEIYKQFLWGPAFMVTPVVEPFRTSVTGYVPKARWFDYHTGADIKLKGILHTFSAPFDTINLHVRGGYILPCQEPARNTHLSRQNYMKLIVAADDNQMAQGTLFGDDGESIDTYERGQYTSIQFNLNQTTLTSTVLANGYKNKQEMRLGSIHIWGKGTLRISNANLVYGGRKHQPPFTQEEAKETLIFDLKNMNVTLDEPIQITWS

IC50 [1]	Ki [1]	Activity [2]	IC50 [3]	Ki [3]	SMILES
186 nM	52 nM	inactive	99 nM	420 nM	[O-][S+]1CC(O)C(O)C(O)CC(O)CC(O)C(O)C(O)C(O)C1 (stereo not drawn)
2510 nM	200 nM		1770 nM	1100 nM	O=S(=O)([O-])O[C@@H](CO)[C@H](O)C[S@+]1C[C@@H](O)[C@H](O)[C@H]1CO [SALACINOL]
1370 nM	420 nM		4480 nM	4200 nM	O=S(=O)([O-])O[C@@H]([C@H](O)[C@H](O)[C@@H](O)CO)[C@H](O)C[S+]1C[C@@H](O)[C@H](O)[C@H]1CO (stereo partly drawn) [KOTALANOL]
